Screening results: PubChem BioAssay, several laboratories
Ec RNAP inh: blocks E. coli RNA polymerase transcription; P0A8V2; fluorescence transcription assay; inhibition, %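 (tested at 10 µM)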; 62,000 compounds, 0.2% hits; AID 559; in the data active = inhibition above about 20%
JNK3 inh: inhibitors of human JNK3 kinase. P53779. purified JNK3 kinase activity, HTS. inhibition, % at 8 µM. 60,000 compounds, 0.61% hits. AID 746; in the data active = inhibition above about 17%
RORA act: activates the human nuclear receptor RORA; P35398; CHO-K1 Gal4-RORA LBD luciferase reporter, luminescence; percent increase over mock-subtracted basal signal; activation, % at 10 µM; 65,000 compounds, 1.5% hits;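 active = activation above the mean of all tested compounds plus 3 SD, cut at about 49% in these data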
SF1 activator: SF-1 (human) activation; Q13285; AID 522; activation, % at 10 µM; 65,000 compounds, 1.9% hits; CHO-K1 Gal4-SF-1 LBD luciferase reporter; % increase over DMSO SF-1-specific signal;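 active = activation above the mean activation of all tested compounds plus 3 SD, cut at about 50% in these data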
Target sequence (Q13285 whole entry, looked up, the tested form may be a part): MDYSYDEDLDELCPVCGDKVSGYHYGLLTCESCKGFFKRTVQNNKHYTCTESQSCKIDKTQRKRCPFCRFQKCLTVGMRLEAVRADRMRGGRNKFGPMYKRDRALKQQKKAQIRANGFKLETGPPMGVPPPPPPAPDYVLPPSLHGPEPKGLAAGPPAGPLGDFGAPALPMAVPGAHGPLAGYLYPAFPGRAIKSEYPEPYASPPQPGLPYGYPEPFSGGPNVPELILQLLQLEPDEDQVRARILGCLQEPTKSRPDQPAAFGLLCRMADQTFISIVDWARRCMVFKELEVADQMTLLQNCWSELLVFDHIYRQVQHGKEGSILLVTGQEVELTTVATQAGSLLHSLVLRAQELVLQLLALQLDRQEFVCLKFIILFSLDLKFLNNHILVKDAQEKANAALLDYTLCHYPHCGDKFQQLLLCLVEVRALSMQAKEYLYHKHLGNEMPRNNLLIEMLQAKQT
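Assay system: CHO-K1 cells co-transfected with Gal4 DBD–human SF-1 LBD, 5xGal4 luciferase reporter; doses: 10 µM only; incubation: 20 h compound exposure at 37 °C after 1 h cell settling; signal: luciferase light emission; evaluation: percent activation versus DMSO; repeats: one test per compound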
BAP1 block: human BAP1 deubiquitinase inhibition | recombinant BAP1, Ub-AMC hydrolysis fluorescence kinetic; hits give low values | activity remaining (% of control), % at 20 µM | 72,000 compounds, 0.48% hits | AID 436;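 active = activity remaining at or below 50% of control, provided the compound also passes the data quality filters; inactive = the rest, including low values that fail the filters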
Hits are given with their value. A selection: hits, their analogues and other compounds. The true share with any hit is near 3.2%.

COc1ccccc1CN(CC(=O)NCc1ccco1)C(=O)CNS(=O)(=O)c1ccc(C)cc1 was read as Ec RNAP inh inactive, JNK3 inh inactive, RORA act inactive, SF1 activator inactive and BAP1 block inactive.
`COc1ccccc1C1/C(=C(/O)c2cnn(-c3ccccc3)c2C)C(=O)C(=O)N1CCN(C)C` (stereo not drawn) gave Ec RNAP inh inactive, JNK3 inh inactive, RORA act inactive, SF1 activator inactive and BAP1 block inactive.
`O=S1(=O)CC=C(CSc2nc3ccccc3[nH]2)C1` gave Ec RNAP inh inactive, JNK3 inh inactive, RORA act inactive, SF1 activator inactive and BAP1 block inactive.
For Cc1ccc(-n2cc(-c3ccccc3)[nH]c2=O)cc1F the results were Ec RNAP inh inactive, JNK3 inh inactive, RORA act inactive, SF1 activator 86.8 and BAP1 block inactive.
Screening CCOC(=O)CC(=O)CSc1nc2c(cc1C#N)CCCCC2 returned Ec RNAP inh inactive, JNK3 inh inactive, RORA act inactive, SF1 activator 59.4 and BAP1 block inactive.
Screening Cc1ccc(N2C(=O)c3ccc(N)cc3C2=O)cc1 returned Ec RNAP inh inactive, JNK3 inh inactive, RORA act 55, SF1 activator inactive and BAP1 block inactive.
For Oc1cccc2ccc(Nc3ccccn3)nc12 the results were Ec RNAP inh inactive, JNK3 inh inactive, RORA act inactive, SF1 activator inactive and BAP1 block inactive.
For c1ccc(Nc2ccccc2Nc2ccccn2)nc1 the results were Ec RNAP inh inactive, JNK3 inh 43, RORA act inactive, SF1 activator inactive and BAP1 block inactive.
For c1ccc(-c2onc3cc4c(cc23)OCCO4)cc1 the results were Ec RNAP inh inactive, JNK3 inh 22.1, RORA act 74.3, SF1 activator inactive and BAP1 block inactive.
Screening COc1ccc(Cn2c(C3CC3)nc3ccc(NC(=O)c4ccco4)cc3c2=O)cc1 returned Ec RNAP inh inactive, JNK3 inh inactive, RORA act inactive and SF1 activator 59.
Screening COc1ccc(OC)c(NC(=O)c2cc3sccc3n2C)c1 returned Ec RNAP inh inactive, JNK3 inh inactive, RORA act inactive, SF1 activator inactive and BAP1 block inactive.
`CCCCn1c(SCC(=O)Nc2nnc(CC)s2)nc2c1c(=O)n(C)c(=O)n2C` gave Ec RNAP inh inactive, JNK3 inh inactive, RORA act inactive, SF1 activator inactive and BAP1 block inactive.
Screening COc1cc(C(=O)Nc2nc3ccccc3[nH]2)cc(OC)c1OC returned Ec RNAP inh inactive, JNK3 inh inactive, RORA act inactive, SF1 activator inactive and BAP1 block inactive.
Fc1cnc(N2CCOCC2)nc1N1CCc2ccccc21 was read as Ec RNAP inh inactive, JNK3 inh inactive, RORA act inactive, SF1 activator 55.4 and BAP1 block inactive.
For Cc1ccc(-c2nn(C)c(=O)c3ccccc23)cc1CNC(=O)CN1CCOCC1 the results were Ec RNAP inh inactive, JNK3 inh inactive, RORA act inactive, SF1 activator inactive and BAP1 block inactive.
`CCOc1ccc(N2C(=O)c3ccccc3C2O)cc1` (stereo not drawn) gave Ec RNAP inh inactive, JNK3 inh inactive, RORA act inactive, SF1 activator 69 and BAP1 block inactive.
`Cc1nc(NC(=O)c2ccc(Br)s2)sc1C(=O)N(C)C` gave Ec RNAP inh inactive, JNK3 inh inactive, RORA act 70.4, SF1 activator 107.3 and BAP1 block inactive.
O=C1c2ccccc2C(O)N1c1cccnc1 (stereo not drawn) was read as Ec RNAP inh inactive, JNK3 inh inactive, RORA act inactive, SF1 activator inactive and BAP1 block inactive.
CN(Cc1cccc(F)c1)C(=O)c1ccc(S(=O)(=O)C(F)F)cc1 was read as Ec RNAP inh inactive, JNK3 inh inactive, RORA act inactive, SF1 activator inactive and BAP1 block inactive.
For O=C(c1cc2c(s1)-c1ccccc1OC2)N1CCCC1 the results were Ec RNAP inh inactive, JNK3 inh inactive, RORA act 83.8, SF1 activator inactive and BAP1 block inactive.
Screening Cc1ccc(C(=O)N2CCN(c3cccc(Cl)c3)CC2)cc1C returned Ec RNAP inh inactive, JNK3 inh inactive, RORA act inactive, SF1 activator inactive and BAP1 block inactive.
O=c1[nH]c(=S)c2c(n1-c1ccccc1)CCC2 was read as Ec RNAP inh inactive, JNK3 inh 18, RORA act inactive and SF1 activator inactive.
Screening O=C(Cn1c(=O)[nH]c2ccsc2c1=O)NC1CCCCCC1 returned Ec RNAP inh inactive, RORA act inactive, SF1 activator inactive and BAP1 block inactive.
Nc1c(C(=O)NC2CCCC2)sc2nc(-c3cccs3)ccc12 was read as Ec RNAP inh inactive, JNK3 inh inactive, RORA act inactive, SF1 activator 59.7 and BAP1 block inactive.
CSC1=C(C#N)C(c2cccs2)CC(=O)N1C (stereo not drawn) was read as Ec RNAP inh inactive, RORA act inactive and SF1 activator inactive.
For CCCCNC(=O)c1cc(-c2ccc(OC)cc2)on1 the results were Ec RNAP inh inactive, RORA act 59.0, SF1 activator inactive and BAP1 block inactive.
CN1CCc2c(sc3c2c(=O)n(-c2cccc(Cl)c2)c2nncn32)C1 was read as Ec RNAP inh inactive, JNK3 inh inactive, RORA act inactive, SF1 activator inactive and BAP1 block inactive.
For CCn1c(C)csc1=NC(=O)c1ccccc1 the results were Ec RNAP inh inactive, JNK3 inh inactive, RORA act inactive, SF1 activator inactive and BAP1 block inactive.
CCOC(=O)CC(=O)CSc1ncnc2c1oc1ccccc12 was read as Ec RNAP inh inactive, JNK3 inh 42.0, RORA act inactive, SF1 activator inactive and BAP1 block inactive.
Screening O=C(c1cc2c(s1)-c1ccccc1OC2)N1CCN(c2ccccn2)CC1 returned Ec RNAP inh inactive, JNK3 inh inactive, RORA act inactive, SF1 activator inactive and BAP1 block inactive.
Screening Cc1ccc(-n2nc3c(c2NC(=O)c2ccccc2I)CSC3)c(C)c1 returned BAP1 block inactive.
`C=CCNc1ncnc2c1cnn2-c1ccc(Cl)cc1` gave Ec RNAP inh inactive, JNK3 inh inactive, RORA act inactive, SF1 activator 49.9 and BAP1 block inactive.
`O=c1c2c([nH]c3ccccc13)CCCCCC2` gave Ec RNAP inh inactive, JNK3 inh inactive, RORA act inactive, SF1 activator inactive and BAP1 block inactive.
Screening N#CCCSc1ncnc2c1oc1ccccc12 returned Ec RNAP inh inactive, JNK3 inh 27.8, RORA act inactive, SF1 activator inactive and BAP1 block inactive.
For Cn1c(C(=O)Nc2ccc3c(c2)OCO3)cc2sccc21 the results were Ec RNAP inh inactive, JNK3 inh inactive, RORA act inactive, SF1 activator 78.7 and BAP1 block inactive.
`COc1cc(OC)c(N2CC34C=CC(O3)C(C(=O)O)C4C2=O)cc1Cl` (stereo not drawn) gave Ec RNAP inh inactive, JNK3 inh inactive, RORA act inactive, SF1 activator inactive and BAP1 block inactive.
Cn1c(=O)c(C(=O)Nc2cnccn2)c(O)c2ccccc21 was read as JNK3 inh inactive, RORA act 52.5, SF1 activator inactive and BAP1 block inactive.
Cc1nc(NC(=O)c2cc3c(s2)CCCCC3)sc1C(=O)N(C)C was read as Ec RNAP inh inactive, JNK3 inh inactive, RORA act inactive, SF1 activator 60.4 and BAP1 block inactive.
